Assay results reported in ChEMBL document CHEMBL3580530, “Allotides: Proline-Rich Cystine Knot α-Amylase Inhibitors from Allamanda cathartica” (J Nat Prod, 2015).
pIC50: −log10 of the molar value. Activity calls are given as the source filed them. No cut-off for these calls is given here. Where a SMILES comes first, the peptide text is derived from it. Bridges are numbered along the chain shown (N, C = ends).

Columns and labels:
[1] = target: Alpha-amylase (Tenebrio molitor) (UniProt P56634); experiment: (§1) Inhibition of Tenebrio molitor alpha-amylase pre-incubated for 20 mins at 37 degC by bernfeld method
In short: (§2)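 Bernfeld method. Peptide preincubated with α-amylase for 20 min at 37 °C. Hydrolysis started with 1% starch, run 5 min, then stopped with dinitrosalicylic acid color reagent. Absorbance read at 540 nm, with untreated enzyme set as 100%. Enzyme sources: T. molitor larval extract, human saliva, porcine pancreas, A. oryzae.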

[2] = target: T1, Pancreatic alpha-amylase (Sus scrofa) (UniProt P00690); experiment: Inhibition of porcine pancreas alpha-amylase pre-incubated for 20 mins at 37 degC by bernfeld method; in short: as §2
T1 sequence (whole entry): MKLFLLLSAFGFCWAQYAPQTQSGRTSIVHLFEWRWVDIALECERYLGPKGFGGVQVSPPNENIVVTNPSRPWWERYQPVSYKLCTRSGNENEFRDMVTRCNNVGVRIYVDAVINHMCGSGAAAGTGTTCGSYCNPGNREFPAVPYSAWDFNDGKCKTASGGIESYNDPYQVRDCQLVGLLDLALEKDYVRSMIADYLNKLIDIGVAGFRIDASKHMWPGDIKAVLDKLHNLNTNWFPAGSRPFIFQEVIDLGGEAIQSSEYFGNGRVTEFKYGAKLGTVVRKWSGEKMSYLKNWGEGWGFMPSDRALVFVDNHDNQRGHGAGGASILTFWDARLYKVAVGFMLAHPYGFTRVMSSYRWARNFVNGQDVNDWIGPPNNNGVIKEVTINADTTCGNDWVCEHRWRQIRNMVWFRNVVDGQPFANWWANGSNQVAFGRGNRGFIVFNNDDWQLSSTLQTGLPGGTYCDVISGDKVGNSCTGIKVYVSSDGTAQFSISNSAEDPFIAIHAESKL

[3] = test system: Aspergillus oryzae; experiment: Inhibition of Aspergillus oryzae alpha-amylase pre-incubated for 20 mins at 37 degC by bernfeld method; in short: as §2
[4] = target: T2, Alpha-amylase 1A (Homo sapiens) (UniProt P0DUB6); experiment: Inhibition of alpha-amylase in human saliva pre-incubated for 20 mins at 37 degC by bernfeld method; in short: as §2
T2 sequence (whole entry): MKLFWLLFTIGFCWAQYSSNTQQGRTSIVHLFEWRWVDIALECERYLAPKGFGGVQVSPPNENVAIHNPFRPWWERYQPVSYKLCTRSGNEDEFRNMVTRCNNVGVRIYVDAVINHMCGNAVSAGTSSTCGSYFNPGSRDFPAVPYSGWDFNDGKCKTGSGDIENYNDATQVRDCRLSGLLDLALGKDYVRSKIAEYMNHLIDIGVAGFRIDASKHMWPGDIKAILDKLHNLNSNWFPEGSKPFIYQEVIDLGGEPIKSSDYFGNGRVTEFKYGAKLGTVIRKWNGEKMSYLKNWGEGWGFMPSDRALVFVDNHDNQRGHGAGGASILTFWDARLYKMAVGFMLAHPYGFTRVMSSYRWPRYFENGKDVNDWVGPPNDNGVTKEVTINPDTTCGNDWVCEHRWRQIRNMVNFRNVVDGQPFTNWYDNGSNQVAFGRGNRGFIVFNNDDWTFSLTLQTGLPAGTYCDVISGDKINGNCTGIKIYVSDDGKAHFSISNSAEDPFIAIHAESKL

[5] = Toxicity against human O type erythrocytes cells assessed as induction of hemolysis up to 100 uM; type: cell-based; conditions: erythrocyte
In short: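 Hemolysis tested on human type O erythrocytes at up to 100 μM. Cliotide T4 used as the hemolytic positive control. Absorbance read on a microplate reader.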

[6] = Thermal stability assessed as compound degradation at 100 degC incubated for 1 hr; type: physicochemical
In short: (§3)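 Peptide heated at 100 °C for 1 h. Intact peptide monitored by UPLC and MS.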

[7] = Thermal stability assessed as compound hydrolysis using filly reduced form of compound in presence of chymotrypsin at 37 degC incubated for 4 hrs by UPLC and MS method; type: ADME; conditions: isolated protein
In short: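 Incubated with chymotrypsin at 37 °C for 4 h, then analysed by UPLC and MS.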

[8] = target: Alpha-amylase (Tenebrio molitor, UniProt P56634); experiment: as §1; in short: as §2
[9] = Toxicity against BHK cells assessed as effect on cell viability up to 100 uM by Presto blue reagent based assay; design: species or system Mesocricetus auratus; conditions: hamster
[10] = Thermal stability assessed as compound remaining at 100 degC incubated for 1 hr by UPLC and MS method; type: physicochemical; conditions: read-out: Stability; in short: as §3
[11] = test system: Vero; experiment: Toxicity against African green monkey Vero cells assessed as effect on cell viability up to 100 uM by Presto blue reagent based assay; conditions: chlorocebus sabaeus
[12] = Thermal stability assessed as compound degradation in presence of chymotrypsin at 37 degC incubated for 4 hrs; type: ADME; conditions: isolated protein
In short: (§4)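 Peptide incubated with chymotrypsin at 37 °C for 4 h. Intact peptide monitored by UPLC and MS.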

[13] = Thermal stability assessed as compound remaining in presence of chymotrypsin at 37 degC incubated for 4 hrs by UPLC and MS method; type: ADME; conditions: read-out: Stability; in short: as §4
[14] = Toxicity against human HuH7 cells assessed as effect on cell viability up to 100 uM by Presto blue reagent based assay; conditions: huh-7
[15] = test system: Escherichia coli; experiment: Antibacterial activity against Escherichia coli up to 100 uM by radial diffusion assay; type: functional, organism-based
In short: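 Radial diffusion assay against E. coli, peptide tested up to 100 μM. Positive control: D4R, a broad-spectrum antimicrobial peptide dendrimer made in-house.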

Alpha-amylase (Tenebrio molitor), sequence (P56634 whole entry): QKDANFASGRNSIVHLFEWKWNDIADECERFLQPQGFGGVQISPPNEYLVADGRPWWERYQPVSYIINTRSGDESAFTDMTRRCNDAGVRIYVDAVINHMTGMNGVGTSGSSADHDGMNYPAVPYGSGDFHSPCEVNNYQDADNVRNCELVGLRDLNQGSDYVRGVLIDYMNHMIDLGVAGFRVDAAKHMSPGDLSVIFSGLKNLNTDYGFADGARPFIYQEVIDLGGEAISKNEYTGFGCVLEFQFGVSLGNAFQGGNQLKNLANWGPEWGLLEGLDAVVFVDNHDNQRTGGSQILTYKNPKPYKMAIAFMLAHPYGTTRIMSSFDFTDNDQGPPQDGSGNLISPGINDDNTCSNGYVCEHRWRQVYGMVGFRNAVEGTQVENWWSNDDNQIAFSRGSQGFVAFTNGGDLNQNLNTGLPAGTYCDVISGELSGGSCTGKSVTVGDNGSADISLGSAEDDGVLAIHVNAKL
Alpha-amylase, sequence (P56634 whole entry): as above

inhibition [1] | inhibition [2] | inhibition [3] | inhibition [4] | Stability [6] | Stability [7] | pIC50 [8] | remaining at 1 h [10] | Stability [12] | remaining at 4 h [13] | SMILES | Activity [5] | Activity [9] | Activity [11] | Activity [14] | Activity [15]
inactive | inactive | inactive | inactive |  |  |  |  |  |  | CC[C@H](C)[C@@H]1NC(=O)CNC(=O)CNC(=O)[C@H]([C@@H](C)CC)NC(=O)[C@H](C(C)C)NC(=O)[C@@H]2CCCN2C(=O)[C@H](CCC(N)=O)NC(=O)[C@H]([C@@H](C)O)NC(=O)[C@@H]2CSSC[C@@H]3NC(=O)[C@H](Cc4ccc(O)cc4)NC(=O)[C@H](CCC(=O)O)NC(=O)CNC(=O)[C@H](CCCCN)NC(=O)[C@H](CCC(N)=O)NC(=O)[C@H](C)NC(=O)[C@@H](N)CSSC[C@H](NC(=O)[C@H](CSSC[C@H](C(=O)N[C@@H](C)C(=O)O)NC1=O)NC(=O)[C@H](CCC(N)=O)NC(=O)[C@H](CC(C)C)NC(=O)[C@H](Cc1ccc(O)cc1)NC(=O)[C@H](C(C)C)NC(=O)[C@H](CO)NC3=O)C(=O)N[C@@H](CC(=O)O)C(=O)N1CCC[C@H]1C(=O)N[C@@H](Cc1ccc(O)cc1)C(=O)N[C@@H](Cc1cnc[nH]1)C(=O)N2 |  |  |  |  | 
Dose-dependent effect | inactive | inactive | inactive | Stable | Unstable | 5.59 | > 90% | Stable | > 90% | CC[C@H](C)[C@@H]1NC(=O)CNC(=O)[C@H](CC(=O)O)NC(=O)[C@@H]2CSSC[C@@H]3NC(=O)[C@H](CC(C)C)NC(=O)[C@H](Cc4c[nH]c5ccccc45)NC(=O)[C@@H]4CCCN4C(=O)[C@H](CC(=O)O)NC(=O)[C@H](CSSC[C@H](N)C(=O)N[C@@H]([C@@H](C)CC)C(=O)N[C@@H](C)C(=O)N[C@@H](Cc4cnc[nH]4)C(=O)N[C@@H](Cc4ccc(O)cc4)C(=O)NCC(=O)N[C@@H](CCCCN)C(=O)N2)NC(=O)[C@H](CSSC[C@@H](C(=O)N[C@@H](CC(C)C)C(=O)O)NC(=O)[C@H](Cc2ccccc2)NC(=O)CNC(=O)[C@H]([C@@H](C)CC)NC(=O)[C@H]([C@@H](C)CC)NC(=O)[C@@H]2CCCN2C(=O)[C@@H]2CCCN2C(=O)[C@H]([C@@H](C)O)NC3=O)NC(=O)[C@H](CCC(N)=O)NC(=O)[C@H](CC(N)=O)NC(=O)[C@H]([C@@H](C)CC)NC1=O (H-CIAHYGKCDGIINQCCDPWLCTPPIIGFCL-OH; disulfide 1-16, 8-21, 15-29) | Non-toxic | Non-toxic | Non-toxic | Non-toxic | inactive
 |  |  |  | Stable |  |  |  | Stable |  | CC[C@H](C)[C@@H]1NC(=O)CNC(=O)CNC(=O)[C@H]([C@@H](C)CC)NC(=O)[C@H](C(C)C)NC(=O)[C@@H]2CCCN2C(=O)[C@H](CCC(N)=O)NC(=O)[C@H]([C@@H](C)O)NC(=O)[C@@H]2CSSC[C@@H]3NC(=O)[C@H](Cc4ccc(O)cc4)NC(=O)[C@H](CCC(=O)O)NC(=O)CNC(=O)[C@H](CCCCN)NC(=O)[C@H](CCC(N)=O)NC(=O)[C@H](C)NC(=O)[C@@H](N)CSSC[C@H](NC(=O)[C@H](CSSC[C@@H](C(=O)N[C@@H](C)C(=O)O)NC1=O)NC(=O)[C@H](CCC(N)=O)NC(=O)[C@H](CC(C)C)NC(=O)[C@H](Cc1ccc(O)cc1)NC(=O)[C@H](C(C)C)NC(=O)[C@H](CO)NC3=O)C(=O)N[C@@H](CC(=O)O)C(=O)N1CCC[C@H]1C(=O)N[C@@H](Cc1ccc(O)cc1)C(=O)N[C@@H](Cc1cnc[nH]1)C(=O)N2 |  |  |  |  | 
